Data on 21 molecules can be found in ChEMBL document CHEMBL2016577, “Preparation, antibacterial evaluation and preliminary structure-activity relationship (SAR) study of benzothiazol- and benzoxazol-2-amine derivatives” (Bioorg Med Chem Lett, 2012).

Converted amounts (≈) assume the structure as drawn.

Series [1] concerns Staphylococcus aureus. The experiment in a line: Antibacterial activity against Staphylococcus aureus ATCC 25923 after 16 hrs by broth microdilution method. The following applies: ATCC 25923, 16 h. The series is classed as functional. (In general: In broth dilution the organism is exposed to a series of concentrations in liquid medium.)
Series [2] deals with Enterococcus faecalis. The experiment in a line: Antibacterial activity against Enterococcus faecalis ATCC 29212 after 16 hrs by broth microdilution method. The series is classed as functional. The following applies: ATCC 29212, 16 h.
Series [3] relates to Escherichia coli. The experiment in a line: Antibacterial activity against Escherichia coli ATCC 29425 after 16 hrs by broth microdilution method. The series is classed as functional. Particulars: ATCC 29425, 16 h.
The test system of series [4] is Staphylococcus aureus. The experiment in a line: Antibacterial activity against methicillin-susceptible Staphylococcus aureus after 16 hrs by broth microdilution method. The series is classed as functional. The method in brief: (§1)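 Clinical isolates, including strains resistant to common antimicrobials, tested by the standard broth dilution method. The read-out is the minimum inhibitory concentration in μg/mL. Each value is representative of three independent determinations.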

Series [5] deals with Staphylococcus aureus. The experiment in a line: Antibacterial activity against methicillin-resistant Staphylococcus aureus after 16 hrs by broth microdilution method. The series is classed as functional. Put shortly:
as §1

Series [6] deals with Streptococcus pneumoniae. The experiment in a line: Antibacterial activity against penicillin-susceptible Streptococcus pneumoniae after 16 hrs by broth microdilution method. The series is classed as functional.
The subject of series [7] is Streptococcus pneumoniae. The experiment in a line: Antibacterial activity against penicillin-resistant Streptococcus pneumoniae after 16 hrs by broth microdilution method. The series is classed as functional. Put shortly: as §1
Series [8] concerns Enterococcus faecalis. The experiment in a line: Antibacterial activity against vancomycin-susceptible Enterococcus faecalis after 16 hrs by broth microdilution method. The series is classed as functional.
Series [9] concerns Enterococcus faecalis. The experiment in a line: Antibacterial activity against vancomycin-resistant Enterococcus faecalis after 16 hrs by broth microdilution method. The series is classed as functional. Put shortly:
as §1

Series [10] has as its system Enterococcus faecium. The experiment in a line: Antibacterial activity against vancomycin-susceptible Enterococcus faecium after 16 hrs by broth microdilution method. The series is classed as functional. Put shortly:
as §1

For series [11], the system named is Enterococcus faecium. The experiment in a line: Antibacterial activity against vancomycin-resistant Enterococcus faecium after 16 hrs by broth microdilution method. The series is classed as functional. The method in brief:
as §1

The test system of series [12] is Escherichia coli. The experiment in a line: Antibacterial activity against Escherichia coli clinical isolate after 16 hrs by 2-fold microdilution method. The series is classed as functional.
Another series deals with HEK293. The experiment in a line: Cytotoxicity against human HEK293 cells after 48 hrs by MTT assay. The series is classed as cell-based. The following applies: HEK293, 48 h. The method in brief: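 Standard MTT assay in Human Embryonic Kidney 293 cells, with 64 μg/mL as the top concentration tested. IC50 came from three independent experiments.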
Series [13] can be described thus: Cytotoxicity against human HEK293 cells at 64 ug/ml after 48 hrs by MTT assay. Particulars: read-out: INH. The series is classed as cell-based. Put shortly:
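HEK293 cells were exposed to compound at 64 μg/mL and assessed by standard MTT. Inhibitory rate was recorded across three independent experiments.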
Background: Tetrazolium dyes change colour on reduction, which living cells bring about.

With `c1ccc(CNCCNc2nc3ccccc3o2)cc1`, the MIC in the series with Staphylococcus aureus [1], in the series on Enterococcus faecalis [2] and in the series with Escherichia coli [3] was > 64 µg/mL throughout.

In the case of `c1ccc(CNCCCNc2nc3ccccc3o2)cc1`, the MIC against Staphylococcus aureus [1], in the series on Enterococcus faecalis [2] and against Escherichia coli [3] was > 64 µg/mL throughout.

Take `Clc1ccc(CNCCNc2nc3ccccc3o2)cc1`: the MIC (commonly the least concentration at which growth counts as inhibited) is 8 µg/mL (≈ 26.5 µM) against Staphylococcus aureus [1], 32 µg/mL (≈ 106 µM) in the series with Enterococcus faecalis [2] and > 64 µg/mL against Escherichia coli [3].

On to `Clc1ccc(CNCCCNc2nc3ccccc3o2)cc1`, for which the figures for the MIC in the series with Staphylococcus aureus [1], against Enterococcus faecalis [2] and against Escherichia coli [3] were 16 µg/mL (≈ 50.7 µM), 16 µg/mL (≈ 50.7 µM) and > 64 µg/mL, respectively.

With `Brc1cccc(CNCCNc2nc3ccccc3o2)c1`, the MIC against Staphylococcus aureus [1] is 8 µg/mL (≈ 23.1 µM); against Enterococcus faecalis [2], 64 µg/mL (≈ 185 µM); with Escherichia coli [3] it was > 64 µg/mL.

`Brc1cccc(CNCCCNc2nc3ccccc3o2)c1`: the values for the MIC in the series with Staphylococcus aureus [1], against Enterococcus faecalis [2] and in the series with Escherichia coli [3] were 16 µg/mL (≈ 44.4 µM), 8 µg/mL (≈ 22.2 µM) and 32 µg/mL (≈ 88.8 µM), respectively.

As for `Oc1ccc(CNCCNc2nc3ccccc3o2)cc1`, the MIC is 32 µg/mL (≈ 113 µM) with Staphylococcus aureus [1], 32 µg/mL (≈ 113 µM) against Enterococcus faecalis [2] and > 64 µg/mL in the series with Escherichia coli [3].

For the molecule `Oc1ccc(CNCCCNc2nc3ccccc3o2)cc1`, the MIC in the series with Staphylococcus aureus [1] was 32 µg/mL (≈ 108 µM); in the series with Enterococcus faecalis [2] it was 32 µg/mL (≈ 108 µM); in the series with Escherichia coli [3], > 64 µg/mL.

Take `COc1ccc(CNCCNc2nc3ccccc3o2)cc1`: the MIC against Staphylococcus aureus [1] was 64 µg/mL (≈ 215 µM); with Enterococcus faecalis [2], 64 µg/mL (≈ 215 µM); in the series with Escherichia coli [3], > 64 µg/mL.

`COc1ccc(CNCCCNc2nc3ccccc3o2)cc1`: the figures for the MIC in the series on Staphylococcus aureus [1], against Enterococcus faecalis [2] and in the series with Escherichia coli [3] were 32 µg/mL (≈ 103 µM), 32 µg/mL (≈ 103 µM) and > 64 µg/mL, respectively.

Turning to `Clc1ccc(CNCCNc2nc3ccccc3o2)cc1Cl`, the figures for the MIC in the series with Staphylococcus aureus [1], in the series with Enterococcus faecalis [2] and against Escherichia coli [3] were 16 µg/mL (≈ 47.6 µM), 8 µg/mL (≈ 23.8 µM) and > 64 µg/mL, respectively.

In the case of `Clc1ccc(CNCCCNc2nc3ccccc3o2)cc1Cl`, the results for the MIC against Staphylococcus aureus [1], against Enterococcus faecalis [2] and with Escherichia coli [3] were 16 µg/mL (≈ 45.7 µM), 2 µg/mL (≈ 5.71 µM) and 32 µg/mL (≈ 91.4 µM), respectively.

Consider `Clc1ccc(CNCCNc2nc3ccccc3o2)c(Cl)c1`, for which the values for the MIC against Staphylococcus aureus [1], against Enterococcus faecalis [2] and in the series on Escherichia coli [3] were 8 µg/mL (≈ 23.8 µM), 8 µg/mL (≈ 23.8 µM) and > 64 µg/mL, respectively.

For the molecule `Clc1ccc(CNCCCNc2nc3ccccc3o2)c(Cl)c1`, the MIC against Staphylococcus aureus [1] was 8 µg/mL (≈ 22.8 µM); against Enterococcus faecalis [2], 4 µg/mL (≈ 11.4 µM); in the series on Escherichia coli [3], > 64 µg/mL.

Take `COc1ccc2nc(NCCCNCc3ccc(Cl)c(Cl)c3)oc2c1`: the figures for the MIC in the series with Staphylococcus aureus [1], in the series on Enterococcus faecalis [2] and with Escherichia coli [3] were 8 µg/mL (≈ 21 µM), 16 µg/mL (≈ 42.1 µM) and 32 µg/mL (≈ 84.1 µM), respectively.

For the molecule `Clc1ccc2nc(NCCCNCc3ccc(Cl)c(Cl)c3)oc2c1`, the figures for the MIC in the series with Staphylococcus aureus [1], in the series with Enterococcus faecalis [2] and in the series on Escherichia coli [3] were 2 µg/mL (≈ 5.2 µM), 4 µg/mL (≈ 10.4 µM) and 32 µg/mL (≈ 83.2 µM), respectively.

Take `Clc1ccc2oc(NCCCNCc3ccc(Cl)c(Cl)c3)nc2c1`: the MIC against Staphylococcus aureus [1] is 2 µg/mL (≈ 5.2 µM); against Enterococcus faecalis [2], 4 µg/mL (≈ 10.4 µM); against Escherichia coli [3], 32 µg/mL (≈ 83.2 µM).

For the molecule `Fc1ccc2nc(NCCCNCc3ccc(Cl)c(Cl)c3)oc2c1`, the values for the MIC against Staphylococcus aureus [1], with Enterococcus faecalis [2] and with Escherichia coli [3] were 1 µg/mL (≈ 2.72 µM), 4 µg/mL (≈ 10.9 µM) and 32 µg/mL (≈ 86.9 µM), respectively.

With `Fc1ccc2oc(NCCCNCc3ccc(Cl)c(Cl)c3)nc2c1`, the MIC in the series with Staphylococcus aureus [1] worked out at 1 µg/mL (≈ 2.72 µM); in the series on Enterococcus faecalis [2] it was 4 µg/mL (≈ 10.9 µM); against Escherichia coli [3] it was 32 µg/mL (≈ 86.9 µM).

Consider `Fc1cc2nc(NCCCNCc3ccc(Cl)c(Cl)c3)oc2cc1F`, for which the figures for the MIC in the series with Staphylococcus aureus [1], against Enterococcus faecalis [2] and with Escherichia coli [3] were 1 µg/mL (≈ 2.59 µM), 2 µg/mL (≈ 5.18 µM) and 32 µg/mL (≈ 82.9 µM), respectively.

As to `Cl.O=c1cc(NCCCNCc2ccc(Cl)c(Cl)c2)[nH]c2ccccc12`, the minimum inhibitory concentration (MIC) against Staphylococcus aureus [1] was 4 µg/mL; in the series on Enterococcus faecalis [2] it was 0.5 µg/mL; against Escherichia coli [3], > 64 µg/mL; with Staphylococcus aureus [4], 2 µg/mL; with Staphylococcus aureus [5] it was 2 µg/mL; with Streptococcus pneumoniae [6] it was 4 µg/mL. In addition, the minimal inhibitory concentration (MIC) against Streptococcus pneumoniae [7] is 8 µg/mL; against Enterococcus faecalis [8], 1 µg/mL; with Enterococcus faecalis [9], 2 µg/mL; against Enterococcus faecium [10], 1 µg/mL; against Enterococcus faecium [11], 1 µg/mL; in the series on Escherichia coli [12], > 64 µg/mL. In addition, the IC50 (usually the midpoint of a concentration-inhibition curve) with HEK293 is > 64 µg/mL. The cytotoxicity at 48 h, 64 ug/ml in series [13] amounted to 15%.
